APOBEC3A inh – inhibitors of human APOBEC3A DNA deaminase; P31941; recombinant A3A, FAM/TAMRA ssDNA deamination fluorescence; inhibition, % at 20 µM; actives 0.41% (n = 330,000); AID 493011;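 active = at least 40% inhibition at 20 µM here, with at most 30% in a related deaminase screen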;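 also: plate controls were A3A with DMSO for no effect and wells lacking A3A enzyme for full effect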
Target sequence (P31941 whole entry, looked up): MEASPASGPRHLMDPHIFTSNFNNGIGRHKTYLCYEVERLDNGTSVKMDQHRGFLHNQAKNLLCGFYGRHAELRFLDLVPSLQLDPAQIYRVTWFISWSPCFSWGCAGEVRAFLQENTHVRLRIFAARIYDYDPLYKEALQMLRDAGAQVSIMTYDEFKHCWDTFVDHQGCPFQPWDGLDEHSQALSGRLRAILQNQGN
SUMO HTRF inh – inhibitors of human SUMOylation (UBC9). inhibition, % at 35 µM. HTRF SUMOylation assay, SAE1/SAE2 + UBC9, in vitro. P63279. actives 0.36% (n = 290,000); in the data active = inhibition above about 50%, passing the limit was not always enough
M18AAP inhibitor – blocks P. falciparum M18 aspartyl aminopeptidase. recombinant PfM18AAP, H-Glu-NHMec fluorogenic cleavage. inhibition, % at 7.35 µM. AID 1822. actives 1.2% (n = 290,000);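 active = inhibition above the campaign mean inhibition over all tested compounds plus 3 SD, cut at about 28% in these data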;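 also: 0% = plate median of test compound wells and 100% = 2 mM ZnCl2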
APOBEC3G inh – blocks human APOBEC3G single-stranded DNA deamination. actives 0.28% (n = 330,000). recombinant A3G, ssDNA deamination FAM/TAMRA fluorescence. inhibition, % at 20 µM. AID 493012;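 active = inhibition of at least 40% at 20 µM, with no more than 30% in the related APOBEC3A deaminase screen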;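 also: plate controls were DMSO wells with A3G for no effect and wells lacking A3G enzyme for full effect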
Target sequence (Q9HC16 whole entry, looked up): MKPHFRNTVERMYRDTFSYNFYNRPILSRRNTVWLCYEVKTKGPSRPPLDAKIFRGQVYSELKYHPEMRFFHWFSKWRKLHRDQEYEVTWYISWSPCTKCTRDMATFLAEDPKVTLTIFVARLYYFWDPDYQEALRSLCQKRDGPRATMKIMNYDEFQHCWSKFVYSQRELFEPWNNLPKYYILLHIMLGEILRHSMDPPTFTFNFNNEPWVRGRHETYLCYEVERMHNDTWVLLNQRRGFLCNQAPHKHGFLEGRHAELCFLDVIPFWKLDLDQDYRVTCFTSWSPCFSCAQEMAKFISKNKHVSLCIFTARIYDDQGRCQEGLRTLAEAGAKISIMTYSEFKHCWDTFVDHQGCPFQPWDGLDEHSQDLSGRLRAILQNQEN
HKDC1 inh – HKDC1 (human) hexokinase inhibition; recombinant HKDC1, G6PDH/diaphorase resazurin coupled fluorescence; inhibition, % at 20 µM; actives 0.16% (n = 340,000);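 active = inhibition above about 35% when tested at 20 µM, limit read from the data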;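 also: plate controls were DMSO wells with enzyme for no effect and DMSO wells lacking enzyme for full effect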
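Assay system: recombinant HKDC1 hexokinase; detection: coupled resazurin fluorescence, excitation 525 nm, emission 613 nm; benchmarks: DMSO-plus-enzyme-mix negative control, buffer-substituted positive control; compound dosing: single 20 µM dose; schedule: 90 min at room temperature in dark; also added: glucose plus 1 mM ATP as hexokinase substrates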
PfGluPho inh – PfG6PD (Plasmodium falciparum) enzyme inhibition. PfGluPho enzyme, NADPH resazurin-diaphorase fluorescence. inhibition, % at 20 µM. actives 0.78% (n = 350,000). AID 504690;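 active = inhibition reaching at least a set limit at 20 µM in the primary screen, cut at about 59% in these data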;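 also: 0% = DMSO wells with substrate and 100% = DMSO wells lacking glucose-6-phosphate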
A3A conf – APOBEC3A (human) deaminase inhibition, confirmed. recombinant A3A, ssDNA deaminase UDG fluorescence assay. actives 63% (n = 1,400). shares compounds with APOBEC3A inh. AID 493151. inhibition, % at 20 µM;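 active = inhibition reaching a set limit, 80% of the first screen's cutoff, at 20 µM in any replicate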;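 also: plate controls were DMSO wells with A3A for no effect and wells lacking A3A enzyme for full effect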
UDG ctr A3A – inhibits UDG, flagging false APOBEC3A inhibitors | shares compounds with APOBEC3A inh | UDG counterscreen, FAM/TAMRA uracil oligo fluorescence | inhibition, % at 20 µM | 1,000 tested, under 10 active | AID 504714; call rule not given here
Numbers without * were called inactive; · = no result given. An excerpt weighted towards active compounds, which were near 2.4% of everything screened.

SMILES | APOBEC3A inh | SUMO HTRF inh | M18AAP inhibitor | APOBEC3G inh | HKDC1 inh | PfGluPho inh | A3A conf | UDG ctr A3A
CSc1ccc(S(=O)(=O)N2CCC(C(=O)NCc3ccccn3)CC2)cc1 | 59* | 10 | -8 | 21 | -4 | -2 | 53* | -2
Cc1ccccc1NC(=O)N(C(C)C)C(C)C | 83* | 4 | -2 | -4 | -7 | -1 | -2 | -2
CC(=O)Nc1ccc(NC(=O)C2CC(=O)N(Cc3ccco3)C2)cc1 (stereo unspecified) | 47* | · | · | -1 | -3 | 3 | 22 | 3
C[n+]1cccc(C(=O)NCC2CCCO2)c1 (stereo unspecified) | 79* | 11 | -5 | 24 | 0 | -6 | 75* | 1
O=C(NCCCO)c1cc([N+](=O)[O-])cc2c1C=Cc1ccccc1O2 | 47* | 3 | -4 | 6 | 2 | -10 | 20 | ·
CCn1c(C)[n+](CC)c2ccc(S(=O)(=O)NC)cc21 | 76* | 13 | 0 | 21 | -4 | 9 | 49* | -2
COCCNC(=O)/C(C#N)=C\c1ccc(CNC(=O)C(=O)Nc2ccc(C)c(C)c2)o1 | -1 | 20 | 0 | -5 | -12 | 7 | · | ·
COc1cccc(NC(=O)c2ccc[n+](C)c2)c1 | 77* | 13 | 5 | 26 | 0 | -2 | 75* | 2
Cc1ccc(NC(=O)NC(=O)CN2CCC(C(N)=O)CC2)c(C)c1 | 0 | · | · | -7 | -6 | -8 | · | ·
c1nc(Nc2ccc(N3CCOCC3)cc2)c2ccsc2n1 | 3 | 16 | 7 | -2 | -3 | 37 | · | ·
Cc1ccc(Nc2nc(-c3ccc(S(=O)(=O)N4CCCC4)cc3)cs2)cc1C | 87* | 5 | 18 | -3 | -9 | 38 | -7 | 0
COc1ccc(CCNC(=O)C(C)Sc2ccc(C)cc2)cc1OC (stereo unspecified) | 86* | -19 | -5 | -7 | -8 | -3 | -7 | -3
CN1CCC(N(C)S(=O)(=O)c2ccc(NC(=O)c3ccc(S(=O)(=O)N(C)C)cc3)cc2)CC1 | 47* | · | · | 1 | -1 | -4 | 39* | -3
Cc1ccc2c(C(=O)CN3CCCC(C)C3)c(C)[nH]c2c1 (stereo unspecified) | 2 | 20 | 9 | -3 | -3 | -4 | · | ·
C#CCOCCOCCOCCNc1nc(N2CCOCC2)nc(N2CCN(C(=O)[C@H](Cc3cc4ccccc4[nH]3)n3cc([C@@H](N)C(C)CC)nn3)CC2)n1 (stereo partly specified) | -5 | -12 | -2 | -8 | -3 | 19 | · | ·
O=C(CCCN1C(=O)/C(=C/c2ccccc2)SC1=S)Nc1ccc(C(=O)O)c(O)c1 | 2 | 9 | 6 | 0 | 8 | -22 | · | ·
Cc1ccc(S(=O)(=O)N(CC(=O)O)Cc2ccco2)cc1 | 52* | 4 | -13 | 12 | 1 | 5 | 56* | 1
CN1CCC(N(C)S(=O)(=O)c2ccc(NC(=O)COc3ccc(Br)cc3Cl)cc2)CC1 | 42* | · | · | -6 | 0 | 4 | 48* | 2
O=C(Oc1ccc(C(=S)N2CCOCC2)cc1Br)c1ccccc1F | -1 | 12 | 6 | -1 | 0 | 31 | · | ·
O=C(COc1ccc(Cl)cc1)OCC(=O)N1CCCC1 | 55* | 17 | -8 | -4 | -10 | -23 | -1 | 3
CN(c1ccc(C(=O)Nc2cccnc2)cc1)S(=O)(=O)c1ccccc1 | 52* | 6 | -4 | 2 | -5 | 22 | 28 | ·
Cc1cc(C)c2c(C)nn(-c3ccccc3)c2n1 | 0 | -4 | -4 | 2 | 3 | 1 | · | ·
O=C1CC(=Nc2ccccc2)NN1c1ccccc1 | -2 | 41 | 25 | -2 | 1 | 30 | · | ·
COc1ccc(-n2c(SCC(=O)Nc3nccs3)nnc2-c2ccoc2C)cc1 | 1 | 26 | 12 | 0 | 2 | 15 | · | ·
COc1ccc(CNC(=O)c2coc(=O)c3ccccc23)cc1 | 2 | 4 | 0 | -13 | 0 | -3 | · | ·
SMILES | APOBEC3A inh | SUMO HTRF inh | M18AAP inhibitor | APOBEC3G inh | HKDC1 inh | PfGluPho inh | A3A conf | UDG ctr A3A
COc1ccc(S(=O)(=O)N=C2C=C(C)C(=O)C(C)=C2)cc1 | -3 | 17 | -31 | -5 | 11 | 23 | · | ·
COC(=O)c1cc(S(=O)(=O)N2CCOCC2)c(Cl)cc1N1CCOCC1 | 0 | -7 | -7 | -7 | -6 | -9 | · | ·
CN1CCN(c2nnc(-c3ccccc3)c(-c3ccccc3)n2)CC1 | 66* | 17 | 3 | 14 | 0 | 8 | 27* | -4
COc1ccc(OC)c(CN2CCCC(CCC(=O)N(C)CCc3ccccn3)C2)c1 (stereo unspecified) | -3 | 9 | -2 | -7 | -8 | -8 | · | ·
CCOC(=O)c1ccc2c(c1)n(CC)c(C)[n+]2CC | 73* | 5 | -14 | 13 | 3 | 4 | 69* | -2
COC(=O)c1ccc2c(c1)C(C)(C)C(/C=C/c1ccc(OC)c(OC)c1OC)=[N+]2C | 95* | 10 | 1 | 24 | 19 | 26 | 83* | 2
CCN1CCN(S(=O)(=O)c2ccc(Cl)c(C(=O)Nc3ccccc3N3CCOCC3)c2)CC1 | 53* | · | · | 4 | 0 | -13 | 57* | -1
COC(=O)c1ccc(N2CCCCC2)c(NS(=O)(=O)c2ccc(C)cc2)c1 | -7 | 0 | -5 | -9 | -2 | 2 | · | ·
COc1cc(NC(=S)N2CCN(CCO)CC2)c(OC)cc1Cl | 0 | 6 | 4 | -2 | -12 | 24 | · | ·
Cc1cc(C)nc(N/N=C/c2c[nH]c3ccccc23)n1 | -1 | 1 | 1 | -5 | -7 | 1 | · | ·
COc1ccc(N2CCCC2)c(NC(=O)COc2ccccc2)c1 | -2 | -3 | 19 | -2 | 6 | 2 | · | ·
CCc1cc2c(SCC(=O)N3CC(=O)Nc4ccccc43)ncnc2s1 | -5 | -10 | 5 | -5 | -14 | 22 | · | ·
Cc1ccccc1OC(C)C(=O)N1CCC(Cc2ccccc2)CC1 (stereo unspecified) | 0 | 5 | 0 | -5 | -3 | 3 | · | ·
C[n+]1cccc(C(=O)Nc2ccccc2)c1 | 70* | 7 | -3 | 18 | -5 | 5 | 57* | -2
CCOC(=O)C1CCN(C(=O)Cc2cccc3ccccc23)CC1 | 40* | 2 | 1 | 6 | 5 | -9 | 58* | 1
O=C(Nc1ccc(Br)cn1)c1coc(=O)c(Br)c1 | 62* | 23 | -2 | 24 | 8 | 5 | 21* | -5
CCN(CCNC(=O)c1cccc(N2CCCC2=O)c1)c1ccccc1 | 0 | -9 | -1 | -1 | 1 | -5 | · | ·
CCOc1ccc(NC(=O)c2cc(C3CC3)nc3c2cnn3C(C)C)cc1OC | 51* | · | · | 10 | 0 | 15 | 28 | ·
